Consider one compound from ChEMBL document CHEMBL4049426, “Identification of the Clinical Candidate (R)-(1-(4-Fluorophenyl)-6-((1-methyl-1H-pyrazol-4-yl)sulfonyl)-4,4a,5,6,7,8-hexahydro-1H-pyrazolo[3,4-g]isoquinolin-4a-yl)(4-(trifluoromethyl)pyridin-2-yl)methanone (CORT125134): A Selective Glucocorticoid Receptor (GR) Antagonist” (J Med Chem, 2017).

SMILES strings stand for the structures. Activity calls are given as the source filed them. The rule behind the calls is not given here.

Data set [1] can be described thus: Cmax in Sprague-Dawley CD-1 rat plasma at 5 mg/kg, po administered through gavage measured up to 24 hrs by LC/MS analysis. Type of data set: ADME, organism-based. Also on record: dose 5 mg/kg, route oral. In outline: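 Jugular-catheterized male Sprague Dawley CD-1 rats (220-250g). Oral arm: five rats, 5mg/kg gavage, 1mg/mL in DMSO:0.5% methylcellulose 10:90, 5mL/kg, sampled pre-dose and 0.25-24 h. i.v. arm: three rats, 1mg/kg, 0.5mg/mL in DMSO:PEG400:propylene glycol 10:45:45, sampled pre-dose and 0.08-24 h. Plasma by LC/MS.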

In data set [2] the target is T1, Glucocorticoid receptor (Homo sapiens) (UniProt P04150).
T1 sequence (whole entry): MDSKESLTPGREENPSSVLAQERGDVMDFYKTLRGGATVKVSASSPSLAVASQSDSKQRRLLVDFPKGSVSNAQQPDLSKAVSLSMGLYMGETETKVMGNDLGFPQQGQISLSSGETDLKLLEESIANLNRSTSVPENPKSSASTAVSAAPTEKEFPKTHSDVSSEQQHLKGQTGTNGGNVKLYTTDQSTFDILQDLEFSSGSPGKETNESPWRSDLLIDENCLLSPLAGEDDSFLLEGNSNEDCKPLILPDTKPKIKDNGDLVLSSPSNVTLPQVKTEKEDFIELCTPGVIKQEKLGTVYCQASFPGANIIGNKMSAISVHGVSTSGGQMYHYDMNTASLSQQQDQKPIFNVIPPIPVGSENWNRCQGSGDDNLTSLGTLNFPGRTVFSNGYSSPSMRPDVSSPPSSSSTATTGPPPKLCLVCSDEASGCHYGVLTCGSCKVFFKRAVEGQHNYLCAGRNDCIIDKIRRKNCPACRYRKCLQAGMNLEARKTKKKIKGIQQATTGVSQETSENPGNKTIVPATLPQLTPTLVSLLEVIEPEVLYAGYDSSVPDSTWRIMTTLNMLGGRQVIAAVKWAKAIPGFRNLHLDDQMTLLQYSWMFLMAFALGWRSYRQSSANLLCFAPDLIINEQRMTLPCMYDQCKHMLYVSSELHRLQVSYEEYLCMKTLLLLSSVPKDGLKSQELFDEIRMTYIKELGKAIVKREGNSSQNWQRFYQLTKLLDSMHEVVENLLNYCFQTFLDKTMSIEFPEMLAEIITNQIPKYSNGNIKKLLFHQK
Description: Displacement of fluormone GS Red from human glucocorticoid receptor at 1 uM after 4 hrs by fluorescence polarization assay relative to control. On the technique in general: Polarisation of emitted light reports the rotation of a fluorescent probe.

Data set [3] can be described thus: (§1) Antagonist activity at monkey glucocorticoid receptor in primary hepatocytes assessed as dexamethasone-induced tyrosine amino transferase activity preincubated for 30 mins followed by dexamethasone addition measured after 20 hrs. Type of data set: cell-based, Macaca mulatta.
For the next data set, the species on record is Macaca mulatta. The description is as §1. It is filed as cell-based.
Data set [4] deals with T1, Glucocorticoid receptor (Homo sapiens). Description: Agonist activity at glucocorticoid receptor in human HepG2 cells assessed as induction of tyrosine amino transferase activity measured after 20 hrs. Type of data set: cell-based. The conditions noted are these: in the assay text read “primary hepatocytes” for “HepG2 cells”. Summed up:
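HepG2 cells in charcoal-stripped FBS RPMI, 25,000 cells/well, 24 h; assay media with 10 µM forskolin. 30 min pre-incubation in 0.1% DMSO, then compound (8-point half-log, 10 µM to 0.003 µM final) for 20 h at 37°C. TAT in lysate with tyrosine, alpha-ketoglutarate and pyridoxal phosphate, 2 h at 37°C, KOH stop, A340. EC50 from 4-parameter fit of % activation of basal TAT.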

Data set [5] relates to Rattus norvegicus. Nature of the data set: In vivo antagonist activity at glucocorticoid receptor in Sprague-Dawley rat cortisone model of exogenous Cushing's syndrome assessed as inhibition of plasma insulin levels at 30 mg/kg, po bid via gavage for 6 days pretreated for 12 hrs followed by cortisone 21-acetate treatment measured 24 hrs after last cortisone 21-acetate treatment. Type of data set: functional, organism-based. In outline:
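Male Sprague Dawley rats (200-250g), 3-day vehicle baseline, groups of eight. Compound as suspension in DMSO:Tween 80:0.5% HPMC 10:0.1:89.9, oral gavage twice daily for 6 days; cortisone 21-acetate 30mg/kg s.c. daily in 1% methylcellulose. Tail-vein blood 24 h after last cortisone (12 h after last compound); glucose by clinical reagent, insulin by ultrasensitive rat ELISA.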

For data set [6], the system named is Rattus norvegicus. Description: In vivo antagonist activity at glucocorticoid receptor in Sprague-Dawley rat cortisone model of exogenous Cushing's syndrome assessed as inhibition of plasma insulin levels at 7.5 mg/kg, po bid via gavage for 6 days pretreated for 12 hrs followed by cortisone 21-acetate treatment measured 24 hrs after last cortisone 21-acetate treatment. It is filed as functional, organism-based. Summed up: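 Male Sprague Dawley rats (200-250 g) got vehicle daily for a 3-day baseline, then groups of eight were dosed. Test agent was suspended in DMSO:Tween 80:0.5% HPMC (10:0.1:89.9) and given by oral gavage twice daily for 6 days. Cortisone 21-acetate was given at 30 mg/kg s.c. once daily in 1% methylcellulose. Tail-vein blood was taken 24 h after the last cortisone dose (12 h after the last test dose). Glucose was read with a clinical reagent and insulin by rat ELISA.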

A further data set deals with T2, Cytochrome P450 2C8 (Homo sapiens, UniProt P10632).
T2 sequence (P10632 whole entry): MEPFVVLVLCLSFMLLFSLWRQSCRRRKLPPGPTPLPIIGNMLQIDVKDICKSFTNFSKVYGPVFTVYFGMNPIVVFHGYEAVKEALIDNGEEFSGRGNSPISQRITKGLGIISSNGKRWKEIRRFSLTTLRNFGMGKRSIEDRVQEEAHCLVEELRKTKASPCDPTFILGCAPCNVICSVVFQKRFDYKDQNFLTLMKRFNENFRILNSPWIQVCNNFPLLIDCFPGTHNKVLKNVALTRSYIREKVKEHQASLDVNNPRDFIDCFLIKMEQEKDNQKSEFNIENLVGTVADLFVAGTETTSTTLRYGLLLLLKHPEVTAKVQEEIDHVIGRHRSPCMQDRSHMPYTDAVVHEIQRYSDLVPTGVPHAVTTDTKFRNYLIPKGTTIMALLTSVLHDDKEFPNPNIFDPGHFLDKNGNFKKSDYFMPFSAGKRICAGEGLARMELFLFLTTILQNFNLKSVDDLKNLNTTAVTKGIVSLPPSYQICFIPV
Nature of the data set: Inhibition of CYP2C8 (unknown origin).

The target in another data set is T3, Cytochrome P450 2B6 (Homo sapiens, UniProt P20813).
T3 sequence (P20813 whole entry): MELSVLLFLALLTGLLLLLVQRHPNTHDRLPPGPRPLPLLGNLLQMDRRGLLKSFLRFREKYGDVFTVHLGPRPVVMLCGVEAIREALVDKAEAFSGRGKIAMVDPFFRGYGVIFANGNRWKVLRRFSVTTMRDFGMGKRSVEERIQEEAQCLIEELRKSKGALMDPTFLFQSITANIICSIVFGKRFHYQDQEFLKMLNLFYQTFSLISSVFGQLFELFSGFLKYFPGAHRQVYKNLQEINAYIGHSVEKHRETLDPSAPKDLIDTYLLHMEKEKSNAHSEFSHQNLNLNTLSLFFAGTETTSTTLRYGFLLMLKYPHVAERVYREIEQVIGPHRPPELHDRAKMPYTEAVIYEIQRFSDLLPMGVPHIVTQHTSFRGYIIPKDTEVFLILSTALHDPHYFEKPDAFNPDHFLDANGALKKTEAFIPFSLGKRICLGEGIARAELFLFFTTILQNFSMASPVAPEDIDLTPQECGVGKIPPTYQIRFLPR
Nature of the data set: Time-dependent inhibition of CYP2B6 (unknown origin). It is filed as ADME.

Turning to `Cn1cc(S(=O)(=O)N2CCC3=Cc4c(cnn4-c4ccc(F)cc4)C[C@]3(C(=O)c3cc(C(F)(F)F)ccn3)C2)cn1` [RELACORILANT], in data set [1], the Cmax is 297 ng/mL. Also, the inhibition in data set [2] was determined as 100%. Further, the Ki in [3] came out at 210 nM. The Imax in the data set listed under Macaca mulatta was 99%. The Emax in data set [4] was determined as 0%. Further, the inhibition entry in the data set with Rattus norvegicus [5] and with Rattus norvegicus [6] was “Active” in each case. On Cytochrome P450 2C8, this compound yielded an IC50 of 210 nM. In addition, the TDI entry on Cytochrome P450 2B6 is “Not Active”.

As a reminder, the Cmax is the maximum level reached in the sampled fluid or tissue. A word on the inhibition: it is the percentage by which the read-out fell short of the control. Broadly, the Ki is the equilibrium dissociation constant of an inhibitor or competing ligand from its target. For orientation: Emax means the maximal effect, on the per cent scale that the assay sets. Broadly, the IC50 is the concentration at which inhibition is half-maximal.
